High-throughput results: PubChem BioAssay, several laboratories
In the library only some 3.8% were active in any assay of this set; here they are far more common.
Yeast lifespan up: yeast lifespan extension. inhibition of the nicotinamide effect, % at 10 µM. 130,000 tested, 0.68% active. S. cerevisiae growth with nicotinamide, OD615; deaD strain in restrictive glucose medium. AID 775;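 active = inhibition above a set limit, placed 3 SD over the median of all compounds, cut at about 26% in these data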
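System: Modified budding yeast, DeaD strain | Buffer or medium: Restrictive glucose medium | Also added: 1.5 mM nicotinamide | Doses: 10 µM single point, 0.25% DMSO | Schedule: 48 h compound exposure at 30 °C, humidified | Detection: Absorbance at 615 nm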
SDO1 yeast rescue: sdo1-depleted yeast growth rescue | 140,000 tested, 0.21% active | z-score at 10 µM | S. cerevisiae sdo1-depleted JHY4D growth rescue, OD600 30 h; stronger effect = higher value; pdr5 snq2 efflux-pump mutant strain;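 active = z-score above 3 at both the 24 hr and the 30 hr optical density reads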
RAM network inh: yeast RAM network inhibition; S. cerevisiae dse1pr::URA3 reporter, 5-FOA growth OD615, 2 d; analog-sensitive cbk1-as2 kinase mutant strain; inhibition, % at 50 µM; 190,000 tested, 1.8% active;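 active = inhibition above a set limit, 3 SD over mean compound inhibition, cut at about 8.4% in these data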;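 note: inhibition rescues growth on 5-FOA so higher OD means more RAM inhibition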
Measles CPE: protection of cells from measles virus | Measles virus-infected cells, CPE protection, absorbance | protection (pct of control), % at 4 µM | 140,000 tested, 1.5% active | AID 841; in the data active = protection mostly above about 24%, no sharp cut-off; inactive = mostly below about 26%
Yeast growth inh: reduces growth of yeast BB579 in restrictive medium; S. cerevisiae BB579 growth, OD615, 48 h; inhibition, % at 10 µM; 140,000 tested, 0.51% active; AID 804;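 active = inhibition above a set limit, 3 SD over the mean compound inhibition, cut at about 44% in these data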
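System: Saccharomyces cerevisiae DeaD strain BB579, replicative lifespan model yeast. Buffer or medium: restrictive glucose-based CSMM-D medium. Doses: one dose, 10 µM compound with 0.25% DMSO. Timing: 4 h preincubation and 48 h exposure at 30 °C. Detection: turbidity as optical density at 615 nm. Benchmarks: amphotericin B 10 µg/mL, positive.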
Each line names hits and unclear results; the compound was inactive in the other large screens.

O=C(CCC1CCCC1)c1c(O)c2ccccc2oc1=O	Yeast lifespan up 33
CC(C)CNC(=O)CSc1nnc(CN2CCCCCC2=O)n1-c1ccccn1	Yeast lifespan up 28.7
O=C(O)CSc1nnc(Cn2nnc3ccccc32)n1CCc1ccccc1	Measles CPE 28
COc1ccc(CCN=C(N)NS(=O)(=O)c2ccc3ccccc3c2)cc1	none
CCC(C)NC(=O)C1=C(C)C(=O)OC12CCC(C)CC2 (centres undefined)	none
N#CCc1nnc2n1-c1ccccc1CCC2	none
COC(=O)c1ccc(CN2CCCC(CCC(=O)NCc3ccc(C)o3)C2)cc1 (centres undefined)	none (no result: Yeast lifespan up, SDO1 yeast rescue, Measles CPE, Yeast growth inh)
CON(C)c1nc(OCC#N)nc(N(C)C)n1	none
CCCCCC(=O)OC(CN1CCCCC1)CN1CCCC1=O (centres undefined)	none
COc1cccc(C(=O)Oc2cc(N)n(S(=O)(=O)c3ccc(C)cc3)n2)c1OC	Yeast lifespan up 68, RAM network inh 9.1
Clc1ccc(-c2nnc(COc3ncnc4sccc34)o2)cc1	none
Clc1cc2nc3ccccn3c2cc1Cl	Yeast growth inh 43.3
Cc1ccccc1-n1c(SCc2csc(Nc3ccccc3)n2)nnc1-c1cccnc1	none
CC1(C)COC2(OC1)C(=O)Nc1ccccc12	none (no result: Yeast lifespan up, SDO1 yeast rescue, Measles CPE, Yeast growth inh)
O=C(NCc1ccco1)c1cc2sccc2n1Cc1ccccc1	RAM network inh 9.9 (no result: Yeast lifespan up)
CC1CN(c2oc(Cc3cccc4ccccc34)nc2C#N)CC(C)O1 (centres undefined)	RAM network inh 9.9
C=C(Cl)COc1cc(C)cc2oc(=O)cc(CC)c12	none
O=C1Nc2ccccc2C12OCC1(CO2)COC2(OC1)C(=O)Nc1ccccc12 (centres undefined)	Yeast lifespan up 67.5
COc1cc(-c2nnc(SCC(=O)OC3CCCCC3)o2)cc(OC)c1OC	RAM network inh 9.0
CC(C)CC(=O)/C=C/n1c(=S)oc2ccccc21	none
CN(c1ccccc1)c1nc2ccsc2c(=O)s1	Yeast lifespan up 87.7
Cc1ccc(C)c(/C=C/C(=O)c2ccccc(=O)c2O)c1	Yeast growth inh 99
CCN(CC)CCOC(=O)/C=C/c1ccccc1OC	none
O=C(Nc1ccc2c(c1)OCO2)c1ccc(Cl)s1	Measles CPE 54.4
Cc1cc(NC(=O)C2CCC2)n(-c2ccccn2)n1	none
COc1cc(/C=N/NC(=O)c2nc3ccccn3c2C)cc(OC)c1O	none (no result: Yeast lifespan up, SDO1 yeast rescue, Measles CPE, Yeast growth inh)
Cc1cc2c(cc1C)/C(=C\C(N)=O)NC(C)(C)C2	Measles CPE 44.4
COc1ccc(N2CCN(c3ncccn3)CC2)cc1	Measles CPE 27.9
O=C(c1cc(COc2ccc(F)cc2Cl)on1)N1CCc2ccccc2C1	RAM network inh 10 (no result: Yeast lifespan up, SDO1 yeast rescue, Measles CPE, Yeast growth inh)
COc1cccc(CN2CCN(Cc3ccc(OC)c(OC)c3)CC2CCO)c1 (centres undefined)	none (no result: Yeast lifespan up, SDO1 yeast rescue, Measles CPE, Yeast growth inh)
O=C1c2cccc3c([N+](=O)[O-])ccc(c23)C(=O)N1c1ccccn1	none
Cn1c(C(C#N)C(=O)c2ccco2)nc2ccccc21 (centres undefined)	Yeast growth inh 63.6
CCOC(=O)c1cc(CC)sc1NC(=O)c1cc(OC)c(OC)c(OC)c1	RAM network inh 11.2
CCCCCC1CCC(C(=O)O)CC1 (centres undefined)	Yeast growth inh 52.1
CN(C)c1ccc(N=Nc2ccccc2C(=O)OCC(=O)N(C)c2ccccc2)cc1	RAM network inh 10.3
COc1cc(/C=C(\C#N)c2nc3c(s2)CCCC3)ccc1O	RAM network inh 9.6
CCN(CC)S(=O)(=O)c1ccc(/C=C/C(=O)OCC(=O)Nc2ccc(S(N)(=O)=O)cc2)cc1	Measles CPE 28
COc1cccc(/C=N/N2C(=O)CSC2=S)c1O	Yeast growth inh 72
CN1CCN(C(=S)Nc2cc(S(=O)(=O)N3CCOCC3)ccc2Cl)CC1	none (no result: Yeast lifespan up, SDO1 yeast rescue, Measles CPE, Yeast growth inh)
COc1ccc(/C=C/C(=O)c2ccc(O)cc2)cc1COc1ccc(F)cc1	none
CCn1ncc(Br)c1C(=O)Nc1ccc(F)c([N+](=O)[O-])c1	none
CCCCn1c(N)c(NCC)c(=O)[nH]c1=O	none (no result: Yeast lifespan up, SDO1 yeast rescue, Measles CPE, Yeast growth inh)
COC(=O)/C(=C\c1ccc2c(c1)c1ccccc1n2C)NC(=O)c1ccccc1	RAM network inh 8.6
Cn1c(N)c(C(=O)COC(=O)CC(NC(=O)c2ccccc2Cl)c2ccccc2)c(=O)n(C)c1=O (centres undefined)	none (no result: Yeast lifespan up, SDO1 yeast rescue, Measles CPE, Yeast growth inh)
COCCOCCOCCC(=O)NC1CC2CCC1(C)C2(C)C (centres undefined)	Measles CPE 51
Nc1nc(SCC(=O)NCc2ccccc2Cl)[nH]c(=O)c1NC(=O)c1ccccc1F	none
COc1ccc(Cn2c(-c3ccc(C)cc3)nc3c(c(=O)c4ccccc4n3C)c2=O)cc1	RAM network inh 9.9
CC(=O)Nc1nc(COc2ccccc2)cs1	none
O=C(C(c1ccccc1)c1ccccc1)N1CCC(c2nc(-c3ccccc3Cl)no2)CC1	Measles CPE 37 (no result: Yeast lifespan up)
COc1cc2nc3c4ccccc4n(CC#N)c3nc2cc1OC	RAM network inh 8.4
COc1ccc(-c2cnn3c(N)c(S(=O)(=O)C(C)(C)C)cnc23)cc1	Yeast lifespan up 30.0
CN1CCN(C2=Cc3ccc(Cl)cc3Sc3ccc(F)cc32)CC1	Yeast growth inh 86 (no result: Yeast lifespan up)
NS(=O)(=O)c1cccc(NS(=O)(=O)c2ccc(/C=C/C(=O)OCC(=O)c3ccccc3)cc2)c1	none (no result: Yeast lifespan up, SDO1 yeast rescue, Measles CPE, Yeast growth inh)
CCOC(=O)c1cc(C#N)c(SCc2cccc3ccccc23)nc1C	RAM network inh 10.1
COc1cccc(OC)c1C(=O)Oc1ccc2c(c1)O/C(=C\c1ccncc1)C2=O	none
Cc1ccc(S(=O)(=O)Nc2ccc(Br)cc2/C=N/n2cnnc2)cc1	none
Cc1ccccc1C(=O)NC1CCN(CC(=O)Nc2ccc3c(c2)OCO3)CC1	none (no result: Yeast lifespan up, SDO1 yeast rescue, Measles CPE, Yeast growth inh)
CCCS(=O)(=O)n1nc(-c2ccc(OC)cc2)cc1N	Measles CPE 27
CN(C)c1ccc(NC(=O)c2sc(SCC(=O)Nc3ccc(Br)cc3)nc2N)cc1	RAM network inh 8.7
O=S(=O)(c1ccccc1)c1ncc(C(F)(F)F)cc1O	none (no result: Yeast lifespan up, SDO1 yeast rescue, Measles CPE, Yeast growth inh)
O=C(C[n+]1ccccc1)Nc1ccccc1Br	none (no result: Yeast lifespan up, SDO1 yeast rescue, Measles CPE, Yeast growth inh)
O=C(Oc1ccccc1/C=C\C(=O)c1cc2ccccc2o1)c1cccc(F)c1	RAM network inh 10.1
Cc1cc(N2CCN(C(c3ccccc3)c3ccccc3)CC2)n2ncnc2n1	none
COc1ccc(Nc2nc(N/N=C/c3ccc(N(C)C)cc3)nc(C)c2[N+](=O)[O-])cc1	RAM network inh 10.0
O=C(NC(=S)Nc1nc2c(s1)CCCC2)c1ccc(C(=O)c2ccccc2)cc1	none
Clc1ccc(OCc2nnc(-c3ccccc3Br)o2)cc1	none
Cc1cc(S(=O)(=O)Nc2ccc3ccccc3c2)c(C)s1	RAM network inh 9.2
Cc1cccc(C)c1OCCn1nc(C(=O)O)c2ccccc2c1=O	RAM network inh 10.2
CCC1=NN(C(=O)CCc2ccccc2O)C(O)(C(F)(F)F)C1 (centres undefined)	none
